These results are taken from ChEMBL document CHEMBL5104108, “Concise synthesis and biological activity evaluation of novel pyrazinyl-aryl urea derivatives against several cancer cell lines, which can especially induce T24 apoptotic and necroptotic cell death” (RSC Med Chem, 2022).

For data set [1], the system named is T-24. The data set can be described thus: Down-regulation of MLKL expression in human T24 cells at 7.5 to 10 uM measured in presence of 60 uM Nec-1 after 16 hrs by Western blot analysis. Conditions: dose 7.5-10 µM. Type of data set: functional, cell-based. The method, boiled down: (§1)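 T24 cells co-incubated 16 h with or without Nec-1 (60 μM). Lysates quantified by BCA, 40 μg protein resolved by SDS-PAGE, transferred to PVDF, probed with primary and peroxidase-conjugated secondary antibodies, detected by ECL. Band gray values normalized to β-actin loading control.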
A general note: In western blotting, separated proteins are transferred to a membrane and probed.

Data set [2] is described as follows: AUMC in Sprague-Dawley rat at 6 mg/kg, IG measured HPLC analysis. Format: ADME, organism-based. Conditions: in vivo, po.
For data set [3], the system named is T-24. The data set can be described thus: Induction of apoptosis in human T24 cells at 5 to 7.5 uM measured after 10 hrs by Hoechst 33342 and propidium iodide staining based flow cytometry analysis. Format: functional, cell-based. Conditions: dose 5-7.5 µM. (In flow cytometry, cells or beads pass a laser one at a time.)
In data set [4] the test system is T-24. Put plainly: Induction of apoptosis in human T24 cells assessed as apoptotic cells at 7.5 uM measured after 10 hrs by Annexin-V/FITC and propidium iodide staining based flow cytometry analysis. Type of data set: functional. The method, boiled down: (§2)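 T24 cells in 60 mm dishes treated 10 h at 37 °C, collected, PBS-washed, resuspended in binding buffer, stained with Annexin V-FITC and PI for 15 min at room temperature in the dark. At least 1 × 10^4 events per sample by flow cytometry; apoptotic cells = early (Annexin+/PI−) plus late (Annexin+/PI+). Triplicate experiments.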

In data set [5] the test system is T-24. Put plainly: Induction of apoptosis in human T24 cells assessed as apoptotic cells at 5 uM measured after 10 hrs by Annexin-V/FITC and propidium iodide staining based flow cytometry analysis. Type of data set: functional. The method, boiled down:
as §2

Data set [6] is described as follows: Clearance in Sprague-Dawley rat at 12 mg/kg, IG measured HPLC analysis. Format: ADME, organism-based. Particulars: in vivo, po.
Data set [7] has as its system T-24. The data set can be described thus: Induction of mitochondrial dysfunction in human T24 cells assessed as decrease in mitochondrial membrane potential at 5 to 10 uM measured by JC-1 staining based assay. Type of data set: functional, cell-based. Conditions: dose 5-10 µM. In outline: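 Floating and adherent T24 cells pooled after pretreatment. Washed in cold PBS and stained in the dark with JC-1 (10 μg mL−1). Red and green fluorescence imaged by laser scanning confocal microscopy, five random fields per sample.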

A further data set deals with HepG2. Put plainly: Antiproliferative activity against human HepG2 cells measured after 48 hrs by MTT assay. Particulars: HepG2, 48 h. Format: functional, cell-based. The method, boiled down:
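Cells seeded 5 × 10^3 per well, grown overnight at 37 °C, then exposed to compound at final 1–40 μM (1, 2.5, 5, 7.5, 10, 12.5, 15, 20, 30, 40 μM) for the stated period. MTT added, 4 h at 37 °C, formazan dissolved in DMSO, absorbance read. IC50 = concentration killing 50% of cells relative to untreated control; mean ± S.D. of four independent experiments.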
(Formazan colour is commonly taken as a measure of viable cells.)

Data set [8] in a line: Half-life in Sprague-Dawley rat at 6 mg/kg, IG measured HPLC analysis. Type of data set: ADME, organism-based. Particulars: in vivo, po.
Data set [9] in a line: AUC (0 to 48 hrs) in Sprague-Dawley rat at 6 mg/kg, IG measured HPLC analysis. Set-up: time < 48 hr, dose 6 mg/kg, route ig. Format: ADME, organism-based. Conditions: in vivo, po.
The subject of data set [10] is T-24. Put plainly: Up-regulation of RIPK1 expression in human T24 cells at 2.5 to 7.5 uM measured by ELISA assay. Type of data set: functional, cell-based. Particulars: dose 2.5-7.5 µM. The method, boiled down:
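T24 cells pretreated, collected, diluted in PBS, counted and stored overnight at −20 °C. After membrane disruption, lysates centrifuged at 5000 × g for 5 min (4 °C). RIPK1, RIPK3 and MLKL levels then measured with ELISA kits.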

For data set [11], the system named is T-24. Put plainly: Induction of apoptosis in human T24 cells assessed as increase in Cytochrome c expression at 5 to 7.5 uM measured by Western blot analysis. Format: functional, cell-based. Conditions: dose 5-7.5 µM. The method, boiled down: (§3)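 Apoptosis-related proteins measured by Western blot in T24 lysates: 40 μg protein per lane by SDS-PAGE, PVDF transfer, primary and peroxidase-linked secondary antibodies, ECL detection, densitometry of gray values with β-actin as loading control.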

Data set [12] can be described thus: MRT (0 to 48 hrs) in Sprague-Dawley rat at 6 mg/kg, IG measured HPLC analysis. Type of data set: ADME, organism-based. Particulars: in vivo, po. In outline: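 Fasted (12 h) male-unspecified Sprague-Dawley rats (250 ± 20 g), n = 6 per group. Single intragastric dose of suspension (2 mg mL−1 in Tween 80/0.9% NaCl 1.5:5 v/v). Orbital blood drawn at 0.5–48 h and plasma assayed by reversed-phase C18 HPLC-UV. One-compartment fit, weight 1.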

The subject of data set [13] is T-24. The data set can be described thus: Down-regulation of RIPK3 expression in human T24 cells at 7.5 to 10 uM measured in presence of 60 uM Nec-1 after 16 hrs by Western blot analysis. Type of data set: functional, cell-based. Conditions: dose 7.5-10 µM. In outline: as §1
Data set [14] concerns T-24. Put plainly: Down-regulation of VEGFR-1 mRNA expression in human T24 cells at 5 to 10 uM measured by RT-PCR analysis. Format: functional, cell-based. Particulars: dose 5-10 µM.
The test system of data set [15] is T-24. The data set can be described thus: Induction of apoptosis in human T24 cells assessed as increase in caspase-8 expression at 0 to 5 uM measured by Western blot analysis. Type of data set: functional, cell-based. Conditions: dose 0-5 µM. In outline: as §3
In data set [16] the test system is T-24. The data set can be described thus: Up-regulation of RIPK1 expression in human T24 cells at 7.5 to 10 uM measured after 16 hrs by Western blot analysis. Format: functional, cell-based. Particulars: dose 7.5-10 µM.

Active and inactive are the calls of the source. The rule behind the calls is not given here.

What is called CL/F is clearance divided by bioavailability, as obtained after extravascular dosing. Broadly, the IC50 is the concentration at which inhibition is half-maximal. One may read the half-life as how long it takes for the measured level to halve. Read a low half-life as rapid decline. As a reminder, the AUC(0-t) is the area under the concentration-time curve up to a stated or last time point. Read a low AUC(0-t) as low exposure. Broadly, the MRT last is a mean duration of stay, worked out from the concentration-time curve.

In the case of `O=C(Nc1ccc(C(F)(F)F)cc1)Nc1cccc(CNc2nccnc2Cl)c1`, the result with T-24 [1], with T-24 [3], in the data set on T-24 [7], with T-24 [10], in the data set on T-24 [11] and in the data set on T-24 [13] was Active. Besides, the result in the data set on T-24 [14], in the data set with T-24 [15] and in the data set with T-24 [16] was Active. This compound yielded an AUMC in [2] of 606261 hr2.ng/ml. Besides, the figures for the Activity in the data set with T-24 [4] and with T-24 [5] were 21.41% and 14.83%, respectively. The same compound gave a CL/F in data set [6] of 0.659 mL/min. The compound further showed an IC50 in the data set on HepG2 of 5.05 µM. This compound gave a half-life in [8] of 6.56 h. Further, in data set [9], the AUC(0-t) at 48 h was found to be 30800 ng·h/mL. In data set [12], the MRT last worked out at 9.17 h.
